pIC50, pKd: −log10 of the molar value. In brackets after ≈: the same amount, converted by molar mass.
How the values were obtained:
[1] = Drug uptake in Lister Hooded rat eyes at 4.55 umol/kg, po measured after 24 hrs by whole body autoradiography; format: ADME, organism-based, Eye; settings: in vivo, dose 4.55 µmol/kg
Method in brief: (§1)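 Rats were given a single oral dose of 10 MBq/kg of the [14C]-labelled compound. Whole-body autoradiography was done 24 h post-dose on sections before and after extraction, with the nonextractable liver fraction taken from the extracted sections. Whole-body drug-related material was also measured at 7 days.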

[2] = Drug uptake in Lister Hooded rat at 4.55 umol/kg, po measured after 7 days by whole body autoradiography; format: ADME, organism-based; settings: in vivo, 168 h, at 4.55 µmol/kg, time 7 day; method in brief: as §1
[3] = Drug uptake in Lister Hooded rat liver assessed as nonextractable fraction at 4.55 umol/kg, po measured after 24 hrs by whole body autoradiography; format: ADME, organism-based; settings: in vivo, at 4.55 µmol/kg; method in brief: as §1
[4] = Drug uptake in Lister Hooded rat pigmented skin at 4.55 umol/kg, po measured after 24 hrs by whole body autoradiography; format: ADME, organism-based, Skin of body; settings: in vivo, dose 4.55 µmol/kg; method in brief: as §1
[5] = Apparent permeability of the compound across apical to basolateral side in human Caco-2 cells at 10 uM by LC-MS/MS analysis
[6] = biological target: T1, Myeloperoxidase (Homo sapiens, UniProt P05164); assay: Inhibition of MPO (unknown origin) measured after 15 mins in presence of H2O2 by chemiluminescence assay
T1 sequence (P05164 whole entry): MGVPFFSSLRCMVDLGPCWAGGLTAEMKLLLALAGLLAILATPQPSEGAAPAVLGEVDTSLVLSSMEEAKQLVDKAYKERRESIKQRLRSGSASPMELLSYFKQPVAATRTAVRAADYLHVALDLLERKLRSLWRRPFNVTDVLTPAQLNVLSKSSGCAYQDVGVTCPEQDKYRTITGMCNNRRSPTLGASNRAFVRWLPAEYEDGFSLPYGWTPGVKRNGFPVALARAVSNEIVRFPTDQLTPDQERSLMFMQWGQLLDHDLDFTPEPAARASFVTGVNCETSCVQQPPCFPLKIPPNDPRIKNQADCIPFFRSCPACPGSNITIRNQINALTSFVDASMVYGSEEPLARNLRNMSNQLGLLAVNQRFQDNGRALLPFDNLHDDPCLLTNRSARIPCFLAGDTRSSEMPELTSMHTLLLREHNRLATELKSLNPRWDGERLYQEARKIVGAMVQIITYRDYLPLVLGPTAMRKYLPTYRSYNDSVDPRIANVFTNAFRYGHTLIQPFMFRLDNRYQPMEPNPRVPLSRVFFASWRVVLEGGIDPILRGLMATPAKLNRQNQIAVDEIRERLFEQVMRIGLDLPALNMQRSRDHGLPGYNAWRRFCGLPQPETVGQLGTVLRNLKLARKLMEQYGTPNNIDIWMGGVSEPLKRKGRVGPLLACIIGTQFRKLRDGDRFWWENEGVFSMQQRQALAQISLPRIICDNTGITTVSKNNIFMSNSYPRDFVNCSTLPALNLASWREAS

[7] = Lipophilicity, log D of the compound; settings: octanol/water
[8] = biological target: T1, Myeloperoxidase; assay: Inhibition of MPO in human HL-60 cells measured after 15 mins in presence of H2O2 by chemiluminescence assay; format: cell-based
[9] = physchem; settings: phosphate buffer, pH 7.4
[10] = biological target: T2, Thyroid peroxidase (Homo sapiens, UniProt P07202); assay: Inhibition of human recombinant TPO (1 to 839 residues) expressed in baculovirus-infected insect cells measured after 15 mins in presence of H2O2 by chemiluminescence assay
T2 sequence (P07202 whole entry): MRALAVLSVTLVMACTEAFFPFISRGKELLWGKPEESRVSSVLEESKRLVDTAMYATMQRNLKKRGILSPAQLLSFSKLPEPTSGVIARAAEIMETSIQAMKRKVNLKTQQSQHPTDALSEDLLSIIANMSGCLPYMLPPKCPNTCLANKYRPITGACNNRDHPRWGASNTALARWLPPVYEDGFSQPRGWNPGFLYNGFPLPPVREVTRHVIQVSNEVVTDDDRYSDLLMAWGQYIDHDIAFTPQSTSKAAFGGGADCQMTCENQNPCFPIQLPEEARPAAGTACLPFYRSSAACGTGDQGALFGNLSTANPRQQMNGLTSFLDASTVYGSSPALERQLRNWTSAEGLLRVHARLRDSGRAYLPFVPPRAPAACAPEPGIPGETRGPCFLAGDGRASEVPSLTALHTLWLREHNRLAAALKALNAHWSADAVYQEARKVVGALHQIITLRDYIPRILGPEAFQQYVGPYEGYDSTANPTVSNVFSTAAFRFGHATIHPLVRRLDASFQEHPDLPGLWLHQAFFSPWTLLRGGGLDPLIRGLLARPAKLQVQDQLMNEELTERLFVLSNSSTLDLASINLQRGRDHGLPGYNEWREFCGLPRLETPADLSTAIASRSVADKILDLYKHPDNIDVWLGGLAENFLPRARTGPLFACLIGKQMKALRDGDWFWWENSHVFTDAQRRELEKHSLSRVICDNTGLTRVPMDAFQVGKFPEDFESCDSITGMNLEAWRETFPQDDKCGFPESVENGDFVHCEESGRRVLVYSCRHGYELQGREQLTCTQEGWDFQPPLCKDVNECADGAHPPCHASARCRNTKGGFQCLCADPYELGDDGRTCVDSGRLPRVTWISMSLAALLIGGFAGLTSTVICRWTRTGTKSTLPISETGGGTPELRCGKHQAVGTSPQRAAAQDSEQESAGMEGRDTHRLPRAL
Method in brief: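 IC50 determined against purified enzyme in an in vitro chemiluminescent assay.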

[11] = biological target: Cytochrome P450 2D6 (Homo sapiens, UniProt P10635); assay: Inhibition of CYP2D6 (unknown origin) using coumarin as substrate preincubated with enzyme for 10 mins followed by NADPH addition and measured after 20 to 50 mins by fluorescence based method
Chain of Cytochrome P450 2D6 (P10635 whole entry): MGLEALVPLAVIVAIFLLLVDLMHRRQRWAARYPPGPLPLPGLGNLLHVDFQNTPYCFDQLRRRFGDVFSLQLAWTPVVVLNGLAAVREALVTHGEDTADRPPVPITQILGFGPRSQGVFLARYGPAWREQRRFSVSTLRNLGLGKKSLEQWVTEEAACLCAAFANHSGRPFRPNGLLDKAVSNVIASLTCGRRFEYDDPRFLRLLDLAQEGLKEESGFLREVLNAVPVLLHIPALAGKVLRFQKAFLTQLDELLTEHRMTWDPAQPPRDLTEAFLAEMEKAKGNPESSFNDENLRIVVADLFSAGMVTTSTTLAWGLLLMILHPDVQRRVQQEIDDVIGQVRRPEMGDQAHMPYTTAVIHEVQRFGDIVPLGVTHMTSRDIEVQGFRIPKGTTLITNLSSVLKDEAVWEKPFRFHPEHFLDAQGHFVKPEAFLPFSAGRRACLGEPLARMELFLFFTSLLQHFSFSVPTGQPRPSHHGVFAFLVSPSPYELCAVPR

[12] = biological target: T3, Cytochrome P450 1A2 (Homo sapiens, UniProt P05177); assay: Inhibition of human recombinant CYP1A2 using coumarin as substrate preincubated with enzyme for 10 mins followed by NADPH addition and measured after 20 to 50 mins by fluorescence based method
T3 sequence (P05177 whole entry): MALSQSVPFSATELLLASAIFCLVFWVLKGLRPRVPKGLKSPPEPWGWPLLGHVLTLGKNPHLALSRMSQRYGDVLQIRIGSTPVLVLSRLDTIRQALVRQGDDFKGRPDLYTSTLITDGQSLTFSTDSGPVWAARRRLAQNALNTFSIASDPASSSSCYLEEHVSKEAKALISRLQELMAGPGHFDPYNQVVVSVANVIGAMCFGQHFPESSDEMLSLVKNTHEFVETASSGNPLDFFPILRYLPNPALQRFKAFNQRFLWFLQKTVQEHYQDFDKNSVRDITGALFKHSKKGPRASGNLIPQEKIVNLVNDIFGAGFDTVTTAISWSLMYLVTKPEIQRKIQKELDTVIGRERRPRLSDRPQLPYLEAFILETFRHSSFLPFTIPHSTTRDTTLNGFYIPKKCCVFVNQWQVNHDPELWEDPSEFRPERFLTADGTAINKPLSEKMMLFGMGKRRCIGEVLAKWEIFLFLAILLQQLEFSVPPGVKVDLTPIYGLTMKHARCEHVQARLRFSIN

[13] = biological target: Cytochrome P450 3A4 (Homo sapiens, UniProt P08684)
Chain of Cytochrome P450 3A4 (P08684 whole entry): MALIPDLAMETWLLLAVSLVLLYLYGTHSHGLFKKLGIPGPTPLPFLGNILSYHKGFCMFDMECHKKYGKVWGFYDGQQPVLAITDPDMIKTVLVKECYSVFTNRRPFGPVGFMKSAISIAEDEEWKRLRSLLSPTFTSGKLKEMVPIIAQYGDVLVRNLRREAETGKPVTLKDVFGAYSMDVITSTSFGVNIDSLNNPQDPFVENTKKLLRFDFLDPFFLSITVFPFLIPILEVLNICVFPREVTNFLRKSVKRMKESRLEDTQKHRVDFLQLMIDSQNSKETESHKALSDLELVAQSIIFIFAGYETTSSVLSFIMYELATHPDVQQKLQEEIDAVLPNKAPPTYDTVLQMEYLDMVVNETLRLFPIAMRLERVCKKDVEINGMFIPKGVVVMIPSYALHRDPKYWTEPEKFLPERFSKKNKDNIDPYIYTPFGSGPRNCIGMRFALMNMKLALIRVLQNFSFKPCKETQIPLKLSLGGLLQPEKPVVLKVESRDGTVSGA

[14] = biological target: Voltage-gated inwardly rectifying potassium channel KCNH2 (Homo sapiens, UniProt Q12809)
Chain of Voltage-gated inwardly rectifying potassium channel KCNH2 (Q12809 whole entry): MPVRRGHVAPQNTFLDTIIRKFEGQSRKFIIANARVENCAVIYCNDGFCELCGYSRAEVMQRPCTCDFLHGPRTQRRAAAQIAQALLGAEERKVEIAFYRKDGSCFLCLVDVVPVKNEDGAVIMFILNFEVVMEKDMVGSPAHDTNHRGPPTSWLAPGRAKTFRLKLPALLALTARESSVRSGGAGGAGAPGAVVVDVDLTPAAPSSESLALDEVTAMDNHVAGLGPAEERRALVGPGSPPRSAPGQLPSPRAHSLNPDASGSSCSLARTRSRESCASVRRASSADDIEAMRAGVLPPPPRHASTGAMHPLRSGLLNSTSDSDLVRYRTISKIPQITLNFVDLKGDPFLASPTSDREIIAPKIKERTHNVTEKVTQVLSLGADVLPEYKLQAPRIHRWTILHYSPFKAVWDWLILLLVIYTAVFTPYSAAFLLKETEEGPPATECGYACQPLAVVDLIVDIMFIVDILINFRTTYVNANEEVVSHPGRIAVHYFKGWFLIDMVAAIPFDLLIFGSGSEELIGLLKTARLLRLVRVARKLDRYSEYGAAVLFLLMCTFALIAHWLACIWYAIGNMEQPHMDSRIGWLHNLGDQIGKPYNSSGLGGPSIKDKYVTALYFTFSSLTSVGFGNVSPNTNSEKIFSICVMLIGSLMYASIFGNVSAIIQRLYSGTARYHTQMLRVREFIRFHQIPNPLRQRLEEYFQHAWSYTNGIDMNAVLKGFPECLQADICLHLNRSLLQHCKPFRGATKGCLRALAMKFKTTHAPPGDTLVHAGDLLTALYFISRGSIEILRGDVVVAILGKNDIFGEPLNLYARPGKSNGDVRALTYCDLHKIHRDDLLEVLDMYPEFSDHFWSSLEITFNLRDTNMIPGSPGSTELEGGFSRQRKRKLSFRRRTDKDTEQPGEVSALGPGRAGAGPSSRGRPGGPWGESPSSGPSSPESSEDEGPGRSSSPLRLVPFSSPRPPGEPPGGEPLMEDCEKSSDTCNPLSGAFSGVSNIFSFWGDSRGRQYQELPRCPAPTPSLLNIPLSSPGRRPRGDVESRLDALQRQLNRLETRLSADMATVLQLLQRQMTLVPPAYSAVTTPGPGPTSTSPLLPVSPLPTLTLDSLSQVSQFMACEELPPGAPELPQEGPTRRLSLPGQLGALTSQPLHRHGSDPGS

[15] = biological target: Cytochrome P450 2C19 (Homo sapiens, UniProt P33261); assay: Inhibition of human recombinant CYP2C19 using coumarin as substrate preincubated with enzyme for 10 mins followed by NADPH addition and measured after 20 to 50 mins by fluorescence based method
Chain of Cytochrome P450 2C19 (P33261 whole entry): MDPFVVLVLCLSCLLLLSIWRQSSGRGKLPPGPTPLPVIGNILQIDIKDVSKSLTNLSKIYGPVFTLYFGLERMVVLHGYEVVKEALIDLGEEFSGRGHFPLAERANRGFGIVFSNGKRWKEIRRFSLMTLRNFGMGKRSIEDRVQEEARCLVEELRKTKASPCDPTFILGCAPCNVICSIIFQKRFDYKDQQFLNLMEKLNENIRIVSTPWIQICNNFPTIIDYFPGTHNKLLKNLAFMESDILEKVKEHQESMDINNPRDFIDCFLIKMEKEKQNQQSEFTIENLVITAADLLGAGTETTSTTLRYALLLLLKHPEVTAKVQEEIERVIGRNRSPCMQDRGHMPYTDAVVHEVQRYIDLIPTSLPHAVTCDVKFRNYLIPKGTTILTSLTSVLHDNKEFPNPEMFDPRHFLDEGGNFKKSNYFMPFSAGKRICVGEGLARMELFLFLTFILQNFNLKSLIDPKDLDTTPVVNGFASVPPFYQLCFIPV

[16] = Oral bioavailability in Wistar Han rat measured up to 24 hrs by LC-MS/MS analysis; format: ADME, organism-based; settings: in vivo
[17] = Oral bioavailability in Beagle dog measured up to 24 hrs by LC-MS/MS analysis; format: ADME, organism-based, Canis lupus familiaris; settings: in vivo
[18] = biological target: Cytochrome P450 2C9 (Homo sapiens, UniProt P11712); assay: Inhibition of human recombinant CYP2C9 using coumarin as substrate preincubated with enzyme for 10 mins followed by NADPH addition and measured after 20 to 50 mins by fluorescence based method
Chain of Cytochrome P450 2C9 (P11712 whole entry): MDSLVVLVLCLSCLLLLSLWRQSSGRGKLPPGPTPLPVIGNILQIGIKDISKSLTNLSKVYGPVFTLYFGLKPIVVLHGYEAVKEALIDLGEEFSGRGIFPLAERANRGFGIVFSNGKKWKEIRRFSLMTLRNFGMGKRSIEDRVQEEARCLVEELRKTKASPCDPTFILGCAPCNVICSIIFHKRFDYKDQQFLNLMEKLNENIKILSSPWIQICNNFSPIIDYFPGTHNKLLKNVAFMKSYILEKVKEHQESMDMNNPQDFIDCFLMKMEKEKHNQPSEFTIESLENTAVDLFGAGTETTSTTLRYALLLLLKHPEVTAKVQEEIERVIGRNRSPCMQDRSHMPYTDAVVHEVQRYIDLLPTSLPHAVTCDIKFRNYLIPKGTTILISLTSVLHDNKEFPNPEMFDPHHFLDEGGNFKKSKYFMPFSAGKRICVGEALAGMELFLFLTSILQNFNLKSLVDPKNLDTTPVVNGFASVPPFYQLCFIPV

[19] = Drug uptake in human liver microsomes assessed as covalent binding at 10 uM incubated for 60 mins in presence of formaldehyde by LC/MS analysis; format: ADME, Microsome; settings: 1 h
Method in brief: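 Covalent binding of the [14C]-labelled compound in human liver microsome incubations with 5 mM formaldehyde added.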

[20] = Drug uptake in human liver microsomes assessed as covalent binding at 10 uM incubated for 60 mins by LC/MS analysis; format: ADME, Microsome; settings: 1 h
Method in brief: (§2)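 Human liver microsomes incubated with the [14C]-labelled compound to measure covalent binding to microsomal protein.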

[21] = Drug uptake in human liver microsomes assessed as covalent binding at 10 uM incubated for 60 mins in presence of NADPH by LC/MS analysis; format: ADME, Microsome; settings: 1 h; method in brief: as §2
[22] = Drug uptake in heat-inactivated human liver microsomes assessed as covalent binding at 10 uM incubated for 60 mins by LC/MS analysis; format: ADME, Microsome; settings: 1 h; method in brief: as §2
[23] = Drug uptake in human hepatocytes assessed as covalent binding measured per mg protein; format: ADME, cell-based, Hepatocyte
Method in brief: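 [14C]-labelled compound incubated with human hepatocytes; covalently bound radioactivity expressed as pmol per mg protein.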

[24] = biological target: T1, Myeloperoxidase; assay: Displacement of benzhydroxamic acid from native state MPO (unknown origin) by 1D NMR reporter assay

Row | SMILES | Papp A→B at 10 µM [5] | pIC50 [6] | logD [7] | pIC50 [8] | solubility thermodynamic at 18 h [9] | pIC50 [10] | other results
1 | C[C@@H](N)c1cc(Cl)ccc1Cn1c2cc[nH]c2c(=O)[nH][14c]1=S | – | – | – | – | – | – | Drug uptake [1]: Active; Drug uptake [2]: 0.1%; Drug uptake [3]: < 0.2%; Drug uptake [4]: Active
2 | CNCc1c(Cl)cccc1Cn1c(=S)[nH]c(=O)c2[nH]ccc21 | 19 ×10⁻⁶ cm/s | 7.41 | 1.3 | 5.03 | 150 µM (≈ 50.2 µg/mL) | 5.38 | –
3 | O=c1[nH]c(=S)n(Cc2ccccc2CN2CCC2)c2cc[nH]c12 | 19 ×10⁻⁶ cm/s | 7.82 | 1 | 5.18 | 930 µM (≈ 304 µg/mL) | 5.82 | –
4 | CNCc1ccc(Cl)cc1Cn1c(=S)[nH]c(=O)c2[nH]ccc21 | 9.6 ×10⁻⁶ cm/s | 7.57 | 1.1 | 5.21 | 210 µM (≈ 70.3 µg/mL) | 5.72 | –
5 | C[C@@H](N)c1cc(Cl)ccc1Cn1c(=S)[nH]c(=O)c2[nH]cnc21 | – | – | – | – | – | 6.11 | –
6 | O=c1[nH]c(=S)n(Cc2ccc(F)cc2)c2nc[nH]c12 | – | – | – | – | – | 6.23 | –
7 | COc1ccc(Cl)cc1-c1cc(=O)[nH]c(=S)n1CC(N)=O [PF-06282999] | – | – | – | – | – | 6.00 | –
8 | NC(c1ccccc1)c1ccccc1Cn1c(=S)[nH]c(=O)c2[nH]ccc21 (stereo not drawn) | 18 ×10⁻⁶ cm/s | – | 1.7 | – | 8.3 µM (≈ 3.01 µg/mL) | 5.86 | –
9 | CC(C)NCc1ccccc1Cn1c(=S)[nH]c(=O)c2[nH]ccc21 | 12 ×10⁻⁶ cm/s | 7.51 | 0.9 | 4.89 | 140 µM (≈ 46 µg/mL) | 5.09 | –
10 | NCc1cc(Cl)ccc1Cn1c(=S)[nH]c(=O)c2[nH]ccc21 | 6 ×10⁻⁶ cm/s | – | 1.2 | – | 42 µM (≈ 13.5 µg/mL) | 5.89 | pIC50 [11]: < 4.52; pIC50 [12]: < 4.52; pIC50 [13]: 4.72; pIC50 [14]: < 4.40; pIC50 [15]: < 4.52; bioavailability [16]: 68%; bioavailability [17]: 45%; pIC50 [18]: < 4.52
11 | NCc1cc(Cl)ccc1Cn1c2cc[nH]c2c(=O)[nH][14c]1=S | – | – | – | – | – | – | Drug uptake [19]: Active; Drug uptake [20]: Active; Drug uptake [21]: Active; Drug uptake [22]: Active; Drug uptake [23]: 95 pmol
12 | O=c1[nH]c(=S)n(C[C@H]2CCCO2)c2nc[nH]c12 | – | 6.55 | – | 4.54 | – | 5.62 | pKd [24]: 4.20
13 | C[C@H](N)c1cc(Cl)ccc1Cn1c(=S)[nH]c(=O)c2[nH]ccc21 | 10 ×10⁻⁶ cm/s | – | 1.4 | – | 850 µM (≈ 285 µg/mL) | 5.96 | –
14 | CC(C)NCc1ccccc1Cn1c(=S)[nH]c(=O)c2[nH]cnc21 | 0.89 ×10⁻⁶ cm/s | 7.41 | 0.3 | 4.10 | 18 µM (≈ 5.93 µg/mL) | 5.38 | –
15 | CN[C@H](C)c1cc(Cl)ccc1Cn1c(=S)[nH]c(=O)c2[nH]ccc21 (racemic) | 19 ×10⁻⁶ cm/s | 7.90 | 1.5 | 5.34 | 190 µM (≈ 66.3 µg/mL) | 5.96 | –
16 | CC(=O)NCc1cc(Cl)ccc1Cn1c(=S)[nH]c(=O)c2[nH]ccc21 | 11 ×10⁻⁶ cm/s | 6.85 | 2 | 4.80 | 3.3 µM (≈ 1.2 µg/mL) | 5.85 | –
17 | CNCc1cc(Cl)ccc1Cn1c(=S)[nH]c(=O)c2[nH]ccc21 | 17 ×10⁻⁶ cm/s | 7.80 | 1.3 | 5.18 | 160 µM (≈ 53.6 µg/mL) | 5.68 | pIC50 [13]: < 4.52; pIC50 [14]: 5.00; bioavailability [16]: 60%; bioavailability [17]: 72%

— ChEMBL document CHEMBL5126625, “Discovery of AZD4831, a Mechanism-Based Irreversible Inhibitor of Myeloperoxidase, As a Potential Treatment for Heart Failure with Preserved Ejection Fraction” (J Med Chem, 2022)
